# Compounds with a hit are over-represented: about 1.7% of the library has one in this group of screens.
# Runt-CBFb FRET = Runt domain-CBFb interaction inhibition; inhibition, % at 20 µM; 220,000 tested, 0.46% active; Q01196+Q13951; AID 1496; Cerulean-Runt/Venus-CBFb FRET ratio 530/480, 1 h;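 active = inhibition over about 50% at 20 µM in the single-dose screen, limit read from the data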;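 note: 0% = DMSO wells and 100% = excess unlabeled CBFb competitor control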
#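 Buffer or medium: Tris pH 7.5 buffer with BSA. Assay system: Cerulean-labeled Runt domain protein. Amount: each fluorescent fusion protein 100 nM. Read-out basis: loss of energy transfer signal. Incubation: 1 h compound exposure, room temperature. Probe or stimulus: Venus-CBFb binding partner, 100 nM. Detection: FRET, excitation 422 nm, emission at 530 and 480 nm.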
# Vif inh = blocks HIV Vif function; AID 602346; HEK293T cells, Vif self-association by quenched fluorescence, imaging, 24 h; inhibition, % at 7.49 µM; 340,000 tested, 0.35% active; in the data active = inhibition above about 50%, passing the limit was not always enough; inconclusive = no clear call, values can overlap the other calls; inactive = below about 31%
# RanGTP-Impb inh = disruptors of Ran-importin-beta complex formation – biochemical, FRET, CFP-Ran, YFP-importin-beta, homogeneous, primary screen; inhibition, % (no concentration beside the values); cell-free CFP-Ran/YFP-importin-beta FRET ratio; 300,000 tested, 1.1% active;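 active = more than half of the replicate wells show a fall in the fluorescence ratio signal beyond about 16%, limit read from the data, passing the limit was not always enough; inconclusive = exactly half of the replicate wells pass the set limit; inactive = fewer than half of replicates pass the limit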;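 note: 0% = DMSO wells and 100% = Ran loaded with GDP instead of GTP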
# Rce1 inhib = blocks yeast Ras-converting enzyme. yeast membranes, quenched prenylated peptide cleavage fluorescence. calls only. 290,000 tested, 0.27% active;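 active = fall in fluorescence gain of 50% or more versus controls, with final raw signal at or below 3038400; inconclusive = same 50% fall but final raw signal above 3038400; inactive = fall in fluorescence gain under 50%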;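 note: plate controls were neutral control wells for no effect and wells lacking membranes for full effect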
# Target sequence (Q03530 whole entry, looked up): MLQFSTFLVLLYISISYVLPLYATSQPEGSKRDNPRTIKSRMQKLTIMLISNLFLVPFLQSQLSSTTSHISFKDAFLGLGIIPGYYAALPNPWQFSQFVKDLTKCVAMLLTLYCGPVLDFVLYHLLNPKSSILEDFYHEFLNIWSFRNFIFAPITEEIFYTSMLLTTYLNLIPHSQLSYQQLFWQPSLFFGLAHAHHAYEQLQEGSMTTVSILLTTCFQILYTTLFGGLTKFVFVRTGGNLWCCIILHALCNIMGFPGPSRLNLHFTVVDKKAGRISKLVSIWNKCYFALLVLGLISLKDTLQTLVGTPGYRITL
# Runt-SMMHC FRET = Runt domain-CBFb-SMMHC interaction inhibition. Q01196+Q13951. Cerulean-Runt/Venus-CBFb-SMMHC FRET ratio 530/480, 1 h. inhibition, % at 20 µM. 220,000 tested, 0.74% active. AID 1434;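 active = mean inhibition across duplicate retests at 20 µM reaching about 50%, limit read from the data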;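 note: 0% = DMSO wells and 100% = wells with excess untagged CBFb-SMMHC; inhibitors lower the FRET ratio by blocking Runt binding to CBFb-SMMHC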
# The depositor's hits bear a star; i = inactive; ? = inconclusive; nt = no result shown; + = active, no number.
SMILES,Runt-CBFb FRET,Vif inh,RanGTP-Impb inh,Rce1 inhib,Runt-SMMHC FRET
Cc1ccc(-c2ccc(=O)n(CC(=O)NCc3ccc(F)cc3)n2)cc1,nt,2,-1,i,-1
CC1c2ccccc2-c2ccccc2N1C (stereo unspecified),nt,3,nt,nt,nt
CCOC(=O)c1c(NC(=O)CSc2nnc(C)s2)sc2c1CCN(C)C2,79*,nt,27*,i,135*
COCCNc1c2c(c(C#N)c3nc4ccccc4n13)CCCC2,36,2,21*,i,75*
COc1cc(/C=C/C(=O)OCC(=O)N(C)Cc2ccccc2)cc(OC)c1OC,nt,8,nt,nt,nt
O=C(NN=C(Cc1ccccc1)Cc1ccccc1)C1CC1,2,-3,34*,i,-8
Cc1ccc2[nH]c3c(c2c1)SC(C)(C)CC3=O,18,-11,21*,nt,29
CC1(c2ccc(OCC#N)cc2)C=C(c2ccc(OCC#N)cc2)n2nc(C(F)(F)F)nc2N1 (stereo unspecified),-2,-11,0,+,-3
CCOC(=O)N1CCC(NC(=O)c2ccc3c(c2)N(Cc2ccc(C)cc2)CCS3)CC1,-2,1,0,i,2
Cc1nc(N2CCCCC2)c2c(C)c(C(=O)Nc3ccccc3C(F)(F)F)sc2n1,-5,nt,?,+,0
CSc1nsc(N/N=C/c2ccc3c(c2)OCO3)c1C#N,14,-6,20*,i,16
CC(=O)Nc1cc(C(F)(F)F)ccc1Oc1cccc(Br)c1,-2,nt,2,+,-7
Cn1c(SCC(=O)NC2CCCC2)nnc1C(F)(F)F,nt,4,nt,nt,nt
Nc1c(N)c2ccccc2oc1=O,2,0,20*,i,-12
CC1=C(C#N)C(=O)OC(C)(C)C1,32,0,72*,i,78*
O=C(CSc1nc2ccccc2o1)c1cc2ccccc2oc1=O,-1,6,nt,nt,-11
CCc1cccc(NC(=O)CSc2nc3c(c(=O)[nH]2)CCCC3)c1,-3,nt,2,i,4
O=C(Nc1nc2c(s1)CN(Cc1ccccc1)CC2)c1cccc(S(=O)(=O)N2CCc3ccccc32)c1,-6,-7,140*,i,-3
CCCCC(=O)c1ccc(OC(=O)c2ccc([N+](=O)[O-])cc2)cc1,nt,-4,nt,nt,nt
O=C(NCc1cccs1)C1CCCN(c2ncccn2)C1 (stereo unspecified),0,16,-2,i,-3
COc1ccc(C(NC(=O)CNC(C)=O)C(=O)Nc2ccc3c(c2)OCCO3)cc1 (stereo unspecified),2,51*,-3,i,2
O=C(CN1C(=O)COc2ccc(Cl)cc21)Nc1ccc2c(c1)OCCO2,2,nt,6,i,0
O=C(CSc1nc2c(c(C(F)(F)F)n1)CCc1ccccc1-2)NCc1ccco1,5,3,2,i,4
CCCN1CCN(C2CCCCC2NS(=O)(=O)c2ccccc2)CC1 (stereo unspecified),nt,3,3,i,nt
CN(C(=O)CSc1nnc(-c2ccc(OC(F)F)cc2)n1N)C1CCS(=O)(=O)C1 (stereo unspecified),nt,-8,4,i,nt
SMILES,Runt-CBFb FRET,Vif inh,RanGTP-Impb inh,Rce1 inhib,Runt-SMMHC FRET
Cc1cc(Cl)n2c(nc3ccccc32)c1C#N,1,35,?,i,-17
CC1CCN(Cc2cc(=O)oc3cc(O)c(Cl)cc23)CC1,nt,-1,118*,i,nt
Cc1ccc(-n2ncc(C(=O)NCC3CCN(C4CCCC4)C3)c2C2CCN(C(=O)OC(C)(C)C)CC2)cc1 (stereo unspecified),nt,0,5,i,nt
CCCCN(C)CC(O)Cn1cc(/C=C/C(=O)c2ccc(OCC)cc2)c2ccccc21 (stereo unspecified),nt,nt,25*,i,nt
COC(=O)Cc1c(C)c2ccc(O)c(CN3CCCC(C)C3)c2oc1=O (stereo unspecified),98*,-2,22*,?,112*
CN1CCc2c(sc(NC(=O)Cc3ccccc3)c2C(N)=O)C1,nt,nt,134*,i,nt
COc1ccccc1-c1c(C#N)c(N)nc2c1CCc1ccccc1-2,10,0,20*,i,20
COCCCNC(=O)CN1C(=O)c2ccccc2C1=O,-1,1,-3,i,1
CCOc1ccc(CNC(=O)Cn2ccc3cc(S(=O)(=O)N4CCCC4)ccc32)cc1,nt,-3,3,i,nt
CC(OC(=O)c1cc(=O)[nH]c2ccccc12)C(=O)NC1CCCC1 (stereo unspecified),nt,16,nt,nt,nt
COc1cc(C(=O)N(C)C2CCCCC2)cc(OC)c1OC,nt,5,nt,nt,nt
CC(=O)Oc1c(/C=C(\C#N)C(N)=O)[nH]c2ccccc12,34,-9,16*,i,20
CNC1CCc2cc(OC)c(OC)c(OC)c2-c2ccc(SC)c(=O)cc21 (stereo unspecified),nt,103*,nt,nt,nt
Cc1[nH]c2ccc(C(=O)NCc3ccccn3)cc2c1C,nt,-5,2,i,nt
CCOC(=O)c1ccc(N(C(=O)c2ccco2)C(C(=O)NC2CCCC2)c2ccncc2)cc1 (stereo unspecified),nt,-9,4,i,nt
c1ccc(CNc2nc(N3CCN(Cc4ccccc4)CC3)nc3ccccc23)cc1,-2,nt,3,+,1
Nc1nnc(-c2ccccc2Cl)s1,5,-11,0,i,0
NC(=O)C1=C[C@@H](c2csc3ccccc23)C[C@@H](OCCCCO)O1,1,-6,0,i,-2
CCCCNC(=S)NNC(=O)CCn1cc(C)cn1,-1,-1,6,+,-2
C=CC(C)(O)CCCC(C)CCCC(C)CCCC(C)C (stereo unspecified),nt,160*,nt,nt,nt
O=C(Nc1ccc(N2CCOCC2)cc1)Nc1ccc2nc(-c3ccco3)c(-c3ccco3)nc2c1,12,-5,26*,i,11
Oc1ccccc1N=Cc1c(O)ccc2oc3c(c12)CCCC3,-14,-7,-2,i,-26
CC(=Nc1ccc(C)cc1)c1sc2ccccc2c1O,-45,-3,73*,i,51
Cn1c2ccccc2c(=O)c2cc(C#Cc3ccccn3)ccc21,nt,5,147*,i,nt
CCCCNC(=O)c1cc2c(=O)n3cccc(C)c3nc2n(Cc2ccncc2)c1=N,20,9,188*,i,70*
CCCCNC(=O)C(C#N)c1nc2ccccc2nc1N1CCCC1 (stereo unspecified),13,nt,34*,i,67*
N=c1c(S(=O)(=O)c2ccc(Br)cc2)cc2c(=O)n3ccccc3nc2n1C1CCCC1,nt,-3,69*,i,nt
COc1ccc2c(c1)cc(C(=O)N[C@@H](CCSC)C(=O)N1CCC(C(=O)O)CC1)n2C,nt,-9,-2,+,nt

# From PubChem BioAssay
